According to ChEMBL document CHEMBL1152242, “Aldehydic components of cinnamon bark extract suppresses RANKL-induced osteoclastogenesis through NFATc1 downregulation” (Bioorg Med Chem, 2008):
Calls of active or inactive are those of the source. No cut-off for these calls is given here.

Legend:
RAW264.7 [1] = experiment: Inhibition of bone resorption by mature osteoclast in RANKL-stimulated mouse RAW264.7 cells pretreated for 1 hr measured after 8 days; assay type: functional, cell-based
Summary of the method: (§1)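 RAW264.7 cells pretreated with compound for 1 h, then RANKL (50 ng/ml) added on calcium phosphate apatite-coated plates. Incubated 8 days, then 5% sodium hypochlorite for 5 min, washed, dried and photographed. Total resorbed pit area (mm²) given as mean ± SD of triplicates.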

[2] = Inhibition of NF-kappaB transfected in LPS-stimulated mouse RAW264.7 cells; assay type: cell-based
RAW264.7 [3] = experiment: Inhibition of NFATc1 expression in RANKL-stimulated mouse RAW264.7 cells after 48 hrs by immunoblotting; assay type: functional, cell-based
Summary of the method: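 RAW264.7 cells in α-MEM cultured with RANKL plus test compound for 48 h. Lysates in HEPES pH 7.8/NaCl/EDTA/MgCl2/DTT buffer with protease inhibitors, run on 8% SDS-PAGE and transferred to nitrocellulose. Blocked in 5% milk/PBS-Tween, then anti-NFATc1 primary overnight at 4 °C with GAPDH as loading control. Detected with HRP secondary and ECL.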

RAW264.7 [4] = experiment: Inhibition of multinucleated cell formation in RANKL-stimulated mouse RAW264.7 cells at 0.5 to 2 uM after 3 days by TRAP staining; assay type: functional, cell-based
Summary of the method: (§2)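 RAW264.7 cells in α-MEM with RANKL, with or without compound, cultured 3 days at 37 °C, 5% CO2. Fixed in acetone/citrate for 30 s, then TRAP-stained with a kit. TRAP+ cells with ≥4 nuclei scored as MNCs by light microscopy, counting four fields, repeated four times. Relative MNC number reported as mean ± SD of triplicates; ANOVA with Dunnett's test.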

RAW264.7 [5] = experiment: Inhibition of multinucleated cell formation in RANKL-stimulated mouse RAW264.7 cells after 3 days by TRAP staining; assay type: functional, cell-based; summary of the method: as §2
RAW264.7 [6] = experiment: Inhibition of bone resorption by mature osteoclast in RANKL-stimulated mouse RAW264.7 cells at 2 uM pretreated for 1 hr measured after 8 days; assay type: functional; summary of the method: as §1
[7] = target: T1, Nuclear factor of activated T-cells, cytoplasmic 1 (Mus musculus) (UniProt O88942); experiment: Inhibition of NFATc1 pathway in RANKL-stimulated mouse RAW264.7 cells at 1 to 2 uM; assay type: cell-based
T1 sequence (whole entry): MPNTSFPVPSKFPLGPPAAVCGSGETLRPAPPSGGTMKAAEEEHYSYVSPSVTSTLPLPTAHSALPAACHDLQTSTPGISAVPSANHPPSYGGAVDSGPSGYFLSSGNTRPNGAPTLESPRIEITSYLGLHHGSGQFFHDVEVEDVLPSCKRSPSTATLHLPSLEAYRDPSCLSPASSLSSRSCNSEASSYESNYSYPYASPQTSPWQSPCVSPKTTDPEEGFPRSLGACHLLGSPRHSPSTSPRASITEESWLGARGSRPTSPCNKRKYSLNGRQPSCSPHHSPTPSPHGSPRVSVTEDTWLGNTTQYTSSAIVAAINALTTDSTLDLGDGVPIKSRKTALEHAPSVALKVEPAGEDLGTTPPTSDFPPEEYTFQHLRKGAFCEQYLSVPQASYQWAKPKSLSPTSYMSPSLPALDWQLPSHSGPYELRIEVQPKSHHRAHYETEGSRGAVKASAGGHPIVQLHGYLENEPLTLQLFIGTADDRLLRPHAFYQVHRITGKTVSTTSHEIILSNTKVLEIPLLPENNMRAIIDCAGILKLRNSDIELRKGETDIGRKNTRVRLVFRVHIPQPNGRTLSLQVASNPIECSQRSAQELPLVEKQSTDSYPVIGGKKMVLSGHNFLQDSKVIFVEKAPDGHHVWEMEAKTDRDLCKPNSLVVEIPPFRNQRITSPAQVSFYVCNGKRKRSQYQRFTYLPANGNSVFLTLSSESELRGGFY

RAW264.7 [8] = experiment: Inhibition of osteoclastogenesis in RANKL-stimulated mouse RAW264.7 cells at 1 to 2 uM; assay type: functional, cell-based
RAW264.7 [9] = experiment: Inhibition of NF-kappaB activation transfected in RANKL-stimulated mouse RAW264.7 cells at 1 to 2 uM; assay type: cell-based

Row | Structure (SMILES) | Activity (RAW264.7 [1]) | IC50 [2] [µM] | Activity (RAW264.7 [3]) | Activity (RAW264.7 [4]) | Activity (RAW264.7 [5]) | inhibition at 2 µM (RAW264.7 [6]) [%] | Activity [7] | Activity (RAW264.7 [8]) | Activity (RAW264.7 [9])
1 | O=C/C=C/c1ccccc1 [CINNAMALDEHYDE] | Active | 43 | Active | Active |  |  |  |  | 
2 | OC/C=C/c1ccccc1 |  |  |  |  | inactive |  |  |  | 
3 | O=C(O)/C=C/c1ccccc1 |  |  |  |  | inactive |  |  |  | 
4 | COc1ccccc1/C=C/C=O | Active | 31 | Active | Active |  | 95 | Active | Active | inactive
